pIC50: −log10 of the molar value.
How the values were obtained:
[1] = biological target: T1, Cholesteryl ester transfer protein (Homo sapiens, UniProt P11597); test: In vitro concentration required to inhibit 50% of cholesteryl ester transfer protein mediated cholesteryl ester transfer from HDL to VLDL and LDL in human plasma; type: cell-free
T1 sequence (P11597 whole entry): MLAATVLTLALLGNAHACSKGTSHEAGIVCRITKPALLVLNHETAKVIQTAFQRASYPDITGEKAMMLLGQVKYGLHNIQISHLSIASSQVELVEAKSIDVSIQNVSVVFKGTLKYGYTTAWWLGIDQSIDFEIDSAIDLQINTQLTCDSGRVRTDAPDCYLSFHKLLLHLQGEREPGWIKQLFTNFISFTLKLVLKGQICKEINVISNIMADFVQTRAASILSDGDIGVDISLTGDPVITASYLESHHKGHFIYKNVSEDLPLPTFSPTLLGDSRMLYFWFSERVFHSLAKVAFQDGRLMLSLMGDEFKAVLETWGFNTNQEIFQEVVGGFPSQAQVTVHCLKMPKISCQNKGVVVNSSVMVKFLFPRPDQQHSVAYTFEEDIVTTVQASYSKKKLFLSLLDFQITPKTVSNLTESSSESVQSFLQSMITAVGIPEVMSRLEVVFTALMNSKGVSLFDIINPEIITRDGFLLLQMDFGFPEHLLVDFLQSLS
In short: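 Compound dissolved in 1:1 N-methyl-2-pyrrolidinone/PEG 400 and added to human plasma, with organic solvent at 2% final. Plasma then incubated with [3H]CE-labelled HDL at 37 °C for 4 h. ApoB lipoproteins precipitated with dextran sulfate (0.075% final) and MgCl2 (37.5 mM final). Transfer taken as the loss of supernatant HDL radioactivity. IC50 estimated from five-dose response curves.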

[2] = biological target: T2, Cholesteryl ester transfer protein (Homo sapiens) (UniProt P11597); test: Percent inhibition of cholesteryl ester transfer protein in human plasma at 5 uM; type: cell-free
T2 sequence (whole entry): T1 sequence (P11597 whole entry)

[3] = tested on: Oryctolagus cuniculus; test: In vivo percent inhibition of cholesteryl ester transfer protein was measured 3h after oral administration of 30 mg/kg JW rabbits plasma; type: functional
In short: (§1)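 Male JW rabbits, 11-15 weeks old, dosed orally; plasma taken 3 h post-dose and spun at 11000g for 5 min at 4 °C. Plasma (1.8 µL) diluted to 600 µL in Tris-buffered saline pH 7.4 with 0.1 mg/mL BSA. Incubated 15 h at 37 °C with [3H]CE-HDL and VLDL/LDL, then VLDL/LDL precipitated with dextran sulfate/MgCl2 and supernatant counted. Inhibition expressed relative to vehicle-dosed rabbits.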

[4] = tested on: Oryctolagus cuniculus; test: In vivo percent elevation evaluated from the plasma HDL levels in JW rabbits by oral administration of 100 mg/kg once a day for 3 days; type: functional
In short: (§2)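 Male JW rabbits, 11-15 weeks old, N = 5, dosed orally once daily for 3 days. ApoB lipoproteins in plasma precipitated with 13% PEG 6000, and HDL cholesterol measured by enzymatic assay. Elevation expressed relative to vehicle-dosed rabbits.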

[5] = biological target: T2, Cholesteryl ester transfer protein (Homo sapiens); test: Percent inhibition of cholesteryl ester transfer protein in human plasma at 9 uM; type: cell-free
[6] = tested on: Oryctolagus cuniculus; test: In vivo percent inhibition of cholesteryl ester transfer protein was measured 3h after oral administration of 10 mg/kg JW rabbits plasma; type: functional; in short: as §1
[7] = tested on: Oryctolagus cuniculus; test: In vivo percent elevation evaluated from the plasma HDL levels in JW rabbits by oral administration of 30 mg/kg once a day for 3 days; type: functional; in short: as §2

Row | Structure (SMILES) | pIC50 [1] | further results
1 | CC1(C(=O)Nc2ccccc2SSc2ccccc2NC(=O)C2(C)CCCCC2)CCCCC1 | 5.10 | 
2 | CCCCCCCC1(C(=O)Nc2ccccc2S)CCCCC1 | 5.15 | 
3 | CC(C)(C)C(=O)Nc1ccc(SSc2ccc(NC(=O)C(C)(C)C)cc2)cc1 | < 3.30 | 
4 | CCC(CC)CC1(C(=O)Nc2ccccc2SC)CCCCC1 | < 3.52 | 
5 | CCCCCCCC(=O)Nc1ccccc1SSc1ccccc1NC(=O)CCCCCCC | 4.68 | 
6 | CCCCCC1(C(=O)Nc2ccccc2S)CCCCC1 | 5.15 | 
7 | CC1(C(=O)Nc2ccccc2OC(=O)Cc2ccccc2)CCCCC1 | < 3.52 | 
8 | CCCCCCC1(C(=O)Nc2ccccc2S)CCCCC1 | 5.22 | 
9 | CCC(=O)Nc1ccccc1SSc1ccccc1NC(=O)CC | 3.74 | 
10 | CCC(CC)CC1(C(=O)Nc2ccccc2S)CCCCC1 | 5.30 | inhibition [2]: 50%
11 | CC(C)(C)C(=O)Nc1ccccc1SSc1ccccc1NC(=O)C(C)(C)C | 4.89 | 
12 | CN(C(=O)C(C)(C)C)c1ccccc1SSc1ccccc1N(C)C(=O)C(C)(C)C | < 3.52 | 
13 | CCCCC1(C(=O)Nc2ccccc2S)CCCCC1 | 5.05 | 
14 | CCC(CC)CC1(C(=O)Nc2ccccc2SC(C)=O)CCCCC1 |  | inhibition in vivo at 30 mg/kg [3]: 40%
15 | CC(C)CCCC1(C(=O)Nc2ccccc2S)CCCCC1 | 5.22 | 
16 | CC(C)(C)NC(=O)c1ccccc1SSc1ccccc1C(=O)NC(C)(C)C | < 3.30 | 
17 | CC(C)(C)C(=O)Nc1cccc(SSc2cccc(NC(=O)C(C)(C)C)c2)c1 | < 3.30 | 
18 | CCC(CC)CC1(C(=O)Nc2ccccc2SC(=O)C(C)(C)C)CCCCC1 |  | inhibition in vivo at 30 mg/kg [3]: 32%
19 | CCC(CC)CC1(C(=O)Nc2ccccc2SC(=O)C(C)C)CCCCC1 [DALCETRAPIB] | 5.22 | Elevation [4]: 54%; inhibition [5]: 50%; inhibition in vivo at 10 mg/kg [6]: 35%; inhibition in vivo at 30 mg/kg [3]: 95%; Elevation [7]: 27%
20 | CC(=O)Nc1ccccc1SSc1ccccc1NC(C)=O | 3.30 | 

Reference: ChEMBL document CHEMBL1133653, “bis(2-(Acylamino)phenyl) disulfides, 2-(acylamino)benzenethiols, and S-(2-(acylamino)phenyl) alkanethioates as novel inhibitors of cholesteryl ester transfer protein” (J Med Chem, 2000)
